Laboratory results taken from ChEMBL document CHEMBL1122607, “Heterocyclic analogues of chlorcyclizine with potent hypolipidemic activity” (J Med Chem, 1984).
Values joined by “and” are separate entries in the source; they are usually repeats but may differ in a detail not shown here. Equal entries are not always repeated.

Columns and labels:
Rattus norvegicus [1] = assay: Hypolipidemic activity was measured as reduction in rat serum triglyceride after oral administration in male Wistar rats at 50 mg / (kg day); type: functional
Summary of the method: (§1)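 Cholesterol-fed rats given the test compound orally by gavage on the last 3 days, with controls receiving vehicle (0.5% tragacanth mucilage). After overnight starvation, rats were killed under CO2 3 h after the last dose and bled by cardiac puncture. Serum cholesterol and triglyceride were measured by autoanalyzer and expressed as percentage reduction from control levels, with Student's t test.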

Rattus norvegicus [2] = assay: Hypolipidemic activity was measured as reduction in rat serum triglyceride after oral administration in male Wistar rats at 200 mg / (kg day); type: functional; summary of the method: as §1
Rattus norvegicus [3] = assay: Minimum effective dose (MED) is the dose (mg/kg)that cause significant reduction in serum cholesterol of 30% compared to concurrent controls.; type: functional; set-up: unit: mg/kg
Summary of the method: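 MED was calculated from the log dose/response curve as the dose giving a statistically significant 30% fall in serum cholesterol versus concurrent controls. Measured in the 3-day oral cholesterol-fed rat screen, or in a 2-week test: groups of eight young male Wistar rats on cholesterol/cholic acid-supplemented or normal diet, dosed orally by gavage daily for 14 days, vehicle 0.5% tragacanth mucilage.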

[4] = (§2) The therapeutic safety margin (TSM) is the ratio of the minimum lethal dose (mg/kg)to the MED; type: ADME, organism-based; details: in vivo
Summary of the method: (§3)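 Young male Wistar rats, eight per group, on cholesterol/cholic acid-supplemented or normal diet; graded oral gavage doses daily for 14 days; vehicle controls (0.5% tragacanth mucilage). Mortalities recorded to give the minimum lethal daily dose. After overnight fasting, serum cholesterol assayed by autoanalyzer. MED is the dose giving a significant (t test) 30% cholesterol fall, from the log dose/response curve. TSM = minimum lethal dose/MED.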

Rattus norvegicus [5] = assay: Hypolipidemic activity was measured as reduction in rat serum triglyceride after oral administration in male Wistar rats at 20 mg / (kg day); type: functional; summary of the method: as §1
Rattus norvegicus [6] = assay: Hypolipidemic activity was measured as reduction in rat serum cholesterol after oral administration in male Wistar rats at 200 mg / (kg day); type: functional; summary of the method: as §1
Rattus norvegicus [7] = assay: Hypolipidemic activity was measured as reduction in rat serum cholesterol after oral administration in male Wistar rats at 20 mg / (kg day); type: functional; summary of the method: as §1
Rattus norvegicus [8] = assay: Hypolipidemic activity was measured as reduction in rat serum cholesterol after oral administration in male Wistar rats at 50 mg / (kg day); type: functional; summary of the method: as §1
Rattus norvegicus [9] = assay: Hypolipidemic activity was measured as reduction in rat serum cholesterol after oral administration in male Wistar rats at 3 mg / (kg day); type: functional; summary of the method: as §1
Rattus norvegicus [10] = assay: Hypolipidemic activity was measured as reduction in rat serum triglyceride after oral administration in male Wistar rats at 30 mg / (kg day); type: functional; summary of the method: as §1
Rattus norvegicus [11] = assay: Hypolipidemic activity was measured as reduction in rat serum triglyceride after oral administration in male Wistar rats at 100 mg / (kg day); type: functional; summary of the method: as §1
Rattus norvegicus [12] = assay: Hypolipidemic activity was measured as reduction in rat serum triglyceride after oral administration in male Wistar rats at 1 mg / (kg day); type: functional; summary of the method: as §1
Rattus norvegicus [13] = assay: Hypolipidemic activity was measured as reduction in rat serum triglyceride after oral administration in male Wistar rats at 10 mg / (kg day); type: functional; summary of the method: as §1
Rattus norvegicus [14] = assay: Hypolipidemic activity was measured as reduction in rat serum cholesterol after oral administration in male Wistar rats at 1 mg / (kg day); type: functional; summary of the method: as §1
Rattus norvegicus [15] = assay: Hypolipidemic activity was measured as reduction in rat serum triglyceride after oral administration in male Wistar rats at 3 mg / (kg day); type: functional; summary of the method: as §1
Rattus norvegicus [16] = assay: Hypolipidemic activity was measured as reduction in rat serum cholesterol after oral administration in male Wistar rats at 10 mg / (kg day); type: functional; summary of the method: as §1
Rattus norvegicus [17] = assay: Hypolipidemic activity was measured as reduction in rat serum cholesterol after oral administration in male Wistar rats at 100 mg/(kg day); type: functional; summary of the method: as §1
Rattus norvegicus [18] = assay: Hypolipidemic activity was measured as reduction in rat serum cholesterol after oral administration in male Wistar rats at 30 mg / (kg day); type: functional; summary of the method: as §1
Rattus norvegicus [19] = assay: Hypolipidemic activity was measured as reduction in rat serum cholesterol after oral administration in male Wistar rats at 3 mg / (kg day);; type: functional; summary of the method: as §1
Rattus norvegicus [20] = assay: Hypolipidemic activity was measured as reduction in rat serum triglyceride after oral administration in male Wistar rats at 3 mg / (kg day);; type: functional; summary of the method: as §1
Rattus norvegicus [21] = assay: Hypolipidemic activity was measured as reduction in rat serum triglyceride after oral administration in male Wistar rats at 1; type: functional; summary of the method: as §1
Rattus norvegicus [22] = assay: Hypolipidemic activity was measured as reduction in rat serum cholesterol after oral administration in male Wistar rats at 200 mg/(kg day); type: functional; summary of the method: as §1
Rattus norvegicus [23] = assay: Hypolipidemic activity was measured as reduction in rat serum cholesterol after oral administration in male Wistar rats at 100 mg / (kg day); type: functional; summary of the method: as §1
[24] = as §2; type: functional; summary of the method: as §3
Rattus norvegicus [25] = assay: xHypolipidemic activity was measured as reduction in rat serum cholesterol after oral administration in male Wistar rats at 10 mg / (kg day); type: functional; summary of the method: as §1

Row | Compound | MED (Rattus norvegicus [3]) | therapeutic safety margin (minimum lethal dose / MED) [4] | Reduction (Rattus norvegicus [9]) | Reduction (Rattus norvegicus [10]) [%] | Reduction (Rattus norvegicus [11]) [%] | Reduction (Rattus norvegicus [12]) [%] | Reduction (Rattus norvegicus [13]) [%] | Reduction (Rattus norvegicus [14]) [%] | Reduction (Rattus norvegicus [15]) [%] | Reduction (Rattus norvegicus [16]) [%] | Reduction (Rattus norvegicus [17]) [%] | Reduction (Rattus norvegicus [18]) [%] | also measured
1 | Cc1cc(C(c2ccccc2C)N2CCN(C)CC2)sn1 (configuration not stated) | 22 | 10 | – | – | – | – | – | – | – | – | – | – | Reduction (Rattus norvegicus [1]): 26%; Reduction (Rattus norvegicus [2]): 84%; Reduction (Rattus norvegicus [5]): 14%; Reduction (Rattus norvegicus [6]): 65%; Reduction (Rattus norvegicus [7]): 27%; Reduction (Rattus norvegicus [8]): 56%
2 | CC(C)c1ccc(C(c2ccns2)N2CCNCC2)cc1 (configuration not stated) | 1 | 4 | 57% | 87 | 90 | 24 | 65 | 37 | 18 | 62 | 84 | 74 | –
3 | Cc1cc(C(=C2CCN(C)CC2)c2ccc(C(C)C)cc2)sn1 | 6 | 5 | 26% | 76 | 96 | 3 | 34 | 19 | 37 | 62 | 83 | 87 | –
4 | COc1ccccc1C(c1ccns1)N1CCN(C)CC1 (configuration not stated) | 80 | – | – | – | 13 | – | – | – | – | – | 38 | – | Reduction (Rattus norvegicus [1]): 32%; Reduction (Rattus norvegicus [5]): 22%; Reduction (Rattus norvegicus [7]): 3%; Reduction (Rattus norvegicus [8]): 31%
5 | Cc1noc(C)c1C(c1ccc(C(C)C)cc1)N1CCNCC1 (configuration not stated) | 1 | 50 | – | 94 | 96 | 22 | 82 | 19 | – | 76 | 86 | 85 | Reduction (Rattus norvegicus [19]): 72%; Reduction (Rattus norvegicus [20]): 45%
6 | Cc1noc(C)c1C(c1ccc(C(C)C)cc1)N1CCN(CCO)CC1 (configuration not stated) | 2 | 100 | 50% | 16 | 84 | – | 56 | 5 | 29 | 76 | 84 | 77 | Reduction (Rattus norvegicus [21]): 7%
7 | Cc1noc(C)c1C(c1ccc(C(C)C)cc1)N1CCN(C)CC1 (configuration not stated) | 2 | 100 | 41% and 30% | 69 | 66 | 31 | 35 | 8 | – | 67 | 87 | 80 | –
8 | Cc1noc(C)c1C(=C1CCNCC1)c1ccc(C(C)C)cc1 | – | – | 44% | 83 | 89 | 41 | 46 | 6 | 6 | 65 | 89 | 83 | –
9 | Cc1cc(C(c2ccc(Cl)cc2)N2CCN(C)CC2)sn1 (configuration not stated) | – | – | – | – | 2 | – | – | – | – | – | – | – | Reduction (Rattus norvegicus [2]): 19%; Reduction (Rattus norvegicus [22]): 67%; Reduction (Rattus norvegicus [23]): 15%
10 | Cc1noc(C)c1C(=C1CCN(C)CC1)c1ccc(C(C)C)cc1 | 1 | 50 | 58% | 93 | 90 | 13 | 78 | 31 | 43 | 83 | 82 | 89 | –
11 | Cc1cc(C(c2ccccc2Cl)N2CCN(C)CC2)sn1 (configuration not stated) | 30 | 15 | – | – | 44 | – | – | – | – | – | 61 | – | Reduction (Rattus norvegicus [1]): 50%; Reduction (Rattus norvegicus [5]): 8%; Reduction (Rattus norvegicus [7]): 16%; Reduction (Rattus norvegicus [8]): 63%
12 | CN1CCN(C(c2ccccc2)c2ccccc2)CC1 [CYCLIZINE] | 30 | – | – | – | – | – | – | – | – | – | – | – | Ratio [24]: 10
13 | Cc1cnsc1C(c1ccc(C(C)C)cc1)N1CCNCC1 (configuration not stated) | 2 | 10 | 44% | 76 | 81 | 15 | 48 | 16 | 2 | 70 | 86 | 87 | –
14 | Cc1cnsc1C(c1ccc(C(C)C)cc1)N1CCN(CCO)CC1 (configuration not stated) | 3 | 30 | 30% | 69 | 97 | 3 | 48 | 10 | 8 | 69 | 87 | 82 | –
15 | Cc1cc(C(c2ccccc2)N2CCN(C)CC2)sn1 (configuration not stated) | – | – | – | – | – | – | – | – | – | – | – | – | Reduction (Rattus norvegicus [22]): 36%; Reduction (Rattus norvegicus [23]): 21%
16 | CN1CCN(C(c2ccns2)c2ccccc2Cl)CC1 (configuration not stated) | 10 | 5 | – | – | 52 | – | 12 | – | – | 31 | 67 | – | Reduction (Rattus norvegicus [5]): 15%; Reduction (Rattus norvegicus [7]): 43%
17 | CCC(C)c1ccc(C(c2cc(C)ns2)N2CCN(C)CC2)cc1 (configuration not stated) | 14 | 20 | – | 55 | 87 | – | 15 | – | – | – | 72 | 67 | Reduction (Rattus norvegicus [25]): 19%
